Measured values reported in publication PMC2842456 (ACS chemical biology, 2010).

B1: SUMO without an attached peptide: yeast SUMO with no attached peptide (protein, UniProt Q12306 2-98, looked up)
Ubiquitin-like protein SMT3: SDSEVNQEAKPEVKPEVKPETHINLKVSDGSSEIFFKIKKTTPLRRLMEAFAKRQGKEMDSLRFLYDGIRIQADQTPEDLDMEDNDIIEAHREQIGG

Tested on: wild-type clamp sensor
Type: binding
Conditions: ligand titration with wild-type clamp sensor (Figure 2F)
In short: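 CyPet–clamp–YPet fusion, expressed in E. coli BL21(DE3) and Ni-affinity purified, used at 140 nM unless noted. Titrated with SUMO fusions (target-peptide fusion, bare SUMO, unrelated-peptide fusion). Samples were degassed, then incubated 30 min at 25 °C in the dark. Excitation 415 nm; FRET ratio taken as 527/475 nm emission, plotted against ligand concentration.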

| Molecule | Effect on the FRET ratio of the wild-type sensor (in words) |
| --- | --- |
| GGDVHVNATYVNVKSVA [SUMO fused with an unrelated peptide] | no significant effect on the FRET ratio |
| B1 | no significant effect on the FRET ratio |
